Experimental data from ChEMBL document CHEMBL5380865, “Linearization of the Brevicidine and Laterocidine Lipopeptides Yields Analogues That Retain Full Antibacterial Activity” (J Med Chem, 2023).
≈ marks a conversion by molar mass, not a printed value. Where a SMILES comes first, the peptide text is derived from it. [ ]: non-standard residue; d: D form. The star is where a group is joined. ξ: configuration not given here. Octanoyl(7-Me) = CC(C)CCCCCC(=O)*; Hexanoyl(4ξ-Me) = CCC(C)CCC(=O)*; dOrn = NCCC[C@@H](N)C(=O)O; Orn = NCCC[C@H](N)C(=O)O; Dap = NC[C@H](N)C(=O)O

Columns and labels:
Escherichia coli [1] = assay: Antibacterial activity Escherichia coli ATCC 25922 assessed as inhibition of visible bacterial growth incubated for 18 hrs by microbroth dilution assay; assay type: functional
How it was run: (§1)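 CLSI broth microdilution. Strains streaked from glycerol stocks onto blood agar (16 h, 37 °C); single colonies grown in TSB at 37 °C, 220 rpm, to OD600 about 0.5. Diluted in MHB to 2 × 10^5 CFU/mL and mixed 1:1 with compounds serially diluted in MHB from DMSO stocks (colistin from water stocks), polypropylene plates. Sealed, 18 h at 37 °C, 600 rpm. MIC taken as lowest concentration preventing visible growth, three technical replicates.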

Klebsiella pneumoniae = assay: Antibacterial activity Klebsiella pneumoniae ATCC 13883 assessed as inhibition of visible bacterial growth incubated for 18 hrs by microbroth dilution assay; assay type: functional; how it was run: as §1
Acinetobacter baumannii = assay: Antibacterial activity Acinetobacter baumannii ATCC 17961 assessed as inhibition of visible bacterial growth incubated for 18 hrs by microbroth dilution assay; assay type: functional; how it was run: as §1
Pseudomonas aeruginosa = assay: Antibacterial activity Pseudomonas aeruginosa PAO1 assessed as inhibition of visible bacterial growth incubated for 18 hrs by microbroth dilution assay; assay type: functional
How it was run: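 CLSI broth microdilution. Colonies from blood agar (16 h, 37 °C) grown in TSB at 37 °C, 220 rpm, to OD600 about 0.5, then diluted in MHB to 2 × 10^5 CFU/mL. Added to DMSO-stock compounds serially diluted in MHB in polypropylene plates. Sealed, 18 h at 37 °C, 600 rpm. MIC = lowest concentration with no visible growth; three technical replicates.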

Staphylococcus aureus = assay: Antibacterial activity Staphylococcus aureus USA300 assessed as inhibition of visible bacterial growth incubated for 18 hrs by microbroth dilution assay; assay type: functional; how it was run: as §1
Escherichia coli [2] = assay: Antibacterial activity Escherichia coli MCR-1 assessed as inhibition of visible bacterial growth incubated for 18 hrs by microbroth dilution assay; assay type: functional
How it was run: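 Colistin-resistant E. coli 25922 carrying MCR-1, grown from glycerol stock in kanamycin-supplemented TSB for 16 h at 37 °C, 220 rpm. Diluted 100-fold in kanamycin-supplemented TSB and grown to OD600 about 0.5, then diluted in MHB to 2 × 10^5 CFU/mL. Combined 1:1 with MHB serial dilutions of compounds. Sealed, 18 h at 37 °C, 600 rpm; lowest concentration without visible growth, triplicate technical replicates.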

[3] = Hemolytic activity in sheep red blood cell assessed as hemolysis at 1 to 128 ug/ml incubated for 1 hrs relative to control; assay type: toxicity, cell-based, Ovis aries, Erythrocyte; details: sheep red blood cells (erythrocytes), at 1 to 128 µg/mL, dose 1-128 µg/ml, read-out: Activity
How it was run: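 Defibrinated sheep erythrocytes washed five times in PBS with 0.002% Tween20 and normalized so the Triton control reads 2.5–3.0 at 415 nm. Mixed 1:1 with compound serial dilutions (128–1 μg/mL) and incubated 1 h at 37 °C, 500 rpm. Supernatant A415 is background-corrected with buffer and expressed as percent of 0.1% Triton X-100 (final). Run in triplicate.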

| SMILES | MIC (Escherichia coli [1]) [µg/mL] | MIC (Klebsiella pneumoniae) [µg/mL] | MIC (Acinetobacter baumannii) [µg/mL] | MIC (Pseudomonas aeruginosa) [µg/mL] | MIC (Staphylococcus aureus) [µg/mL] | MIC (Escherichia coli [2]) [µg/mL] | hemolysis at 1 h [3] [%] |
| --- | --- | --- | --- | --- | --- | --- | --- |
| CCC(C)CCC(=O)N[C@H](C)C(=O)N[C@H](Cc1ccc(O)cc1)C(=O)N[C@H](Cc1c[nH]c2ccccc12)C(=O)N[C@H](CCCN)C(=O)N[C@@H](CCCN)C(=O)NCC(=O)N[C@H](CCCN)C(=O)N[C@@H](Cc1c[nH]c2ccccc12)C(=O)N[C@H](C(=O)N[C@H](C(=O)NCC(=O)N[C@@H](CO)C(N)=O)[C@@H](C)CC)[C@@H](C)O (stereo partly specified) ({Hexanoyl(4ξ-Me)}-[dA][dY][dW][dOrn][Orn]G[dOrn]WTIGS-NH2) | 16 (≈ 10.7 µM) | 16 (≈ 10.7 µM) | 8 (≈ 5.36 µM) | 8 (≈ 5.36 µM) | > 32 | 16 (≈ 10.7 µM) | – |
| CCC(C)CCC(=O)N[C@H](CC(N)=O)C(=O)N[C@H](C)C(=O)N[C@H](Cc1c[nH]c2ccccc12)C(=O)N[C@H](CCCN)C(=O)N[C@@H](CCCN)C(=O)NCC(=O)N[C@H](CCCN)C(=O)N[C@@H](Cc1c[nH]c2ccccc12)C(=O)N[C@H](C(=O)N[C@H](C(=O)NCC(=O)N[C@@H](CO)C(N)=O)[C@@H](C)CC)[C@@H](C)O (stereo partly specified) ({Hexanoyl(4ξ-Me)}-[dN][dA][dW][dOrn][Orn]G[dOrn]WTIGS-NH2) | > 32 | > 32 | > 32 | 16 (≈ 11.1 µM) | > 32 | > 32 | – |
| CCC(C)CCC(=O)N[C@H](CC(N)=O)C(=O)N[C@H](Cc1ccc(O)cc1)C(=O)N[C@H](C)C(=O)N[C@H](CCCN)C(=O)N[C@@H](CCCN)C(=O)NCC(=O)N[C@H](CCCN)C(=O)N[C@@H](Cc1c[nH]c2ccccc12)C(=O)N[C@H](C(=O)N[C@H](C(=O)NCC(=O)N[C@@H](CO)C(N)=O)[C@@H](C)CC)[C@@H](C)O (stereo partly specified) ({Hexanoyl(4ξ-Me)}-[dN][dY][dA][dOrn][Orn]G[dOrn]WTIGS-NH2) | > 32 | > 32 | > 32 | 32 (≈ 22.5 µM) | > 32 | > 32 | – |
| CCC(C)CCC(=O)N[C@H](CC(N)=O)C(=O)N[C@H](Cc1ccc(O)cc1)C(=O)N[C@H](Cc1c[nH]c2ccccc12)C(=O)N[C@H](CCCN)C(=O)N[C@@H](C)C(=O)NCC(=O)N[C@H](CCCN)C(=O)N[C@@H](Cc1c[nH]c2ccccc12)C(=O)N[C@H](C(=O)N[C@H](C(=O)NCC(=O)N[C@@H](CO)C(N)=O)[C@@H](C)CC)[C@@H](C)O (stereo partly specified) ({Hexanoyl(4ξ-Me)}-[dN][dY][dW][dOrn]AG[dOrn]WTIGS-NH2) | > 32 | > 32 | > 32 | 32 (≈ 21.4 µM) | > 32 | > 32 | – |
| CCC(C)CCC(=O)N[C@H](CC(N)=O)C(=O)N[C@H](Cc1ccc(O)cc1)C(=O)N[C@H](Cc1c[nH]c2ccccc12)C(=O)N[C@H](CCCN)C(=O)N[C@@H](CCCN)C(=O)N[C@@H](C)C(=O)N[C@H](CCCN)C(=O)N[C@@H](Cc1c[nH]c2ccccc12)C(=O)N[C@H](C(=O)N[C@H](C(=O)NCC(=O)N[C@@H](CO)C(N)=O)[C@@H](C)CC)[C@@H](C)O (stereo partly specified) ({Hexanoyl(4ξ-Me)}-[dN][dY][dW][dOrn][Orn]A[dOrn]WTIGS-NH2) | 32 (≈ 20.6 µM) | > 32 | 32 (≈ 20.6 µM) | 32 (≈ 20.6 µM) | > 32 | 32 (≈ 20.6 µM) | – |
| CCC(C)CCC(=O)N[C@H](CC(N)=O)C(=O)N[C@H](Cc1ccc(O)cc1)C(=O)N[C@H](Cc1c[nH]c2ccccc12)C(=O)N[C@H](CCCN)C(=O)N[C@@H](CCCN)C(=O)NCC(=O)N[C@H](C)C(=O)N[C@@H](Cc1c[nH]c2ccccc12)C(=O)N[C@H](C(=O)N[C@H](C(=O)NCC(=O)N[C@@H](CO)C(N)=O)[C@@H](C)CC)[C@@H](C)O (stereo partly specified) ({Hexanoyl(4ξ-Me)}-[dN][dY][dW][dOrn][Orn]G[dA]WTIGS-NH2) | > 32 | > 32 | 16 (≈ 10.7 µM) | 32 (≈ 21.4 µM) | > 32 | > 32 | – |
| CCC(C)CCC(=O)N[C@H](CC(N)=O)C(=O)N[C@H](Cc1ccc(O)cc1)C(=O)N[C@H](Cc1c[nH]c2ccccc12)C(=O)N[C@H](CCCN)C(=O)N[C@@H](CCCN)C(=O)NCC(=O)N[C@H](CCCN)C(=O)N[C@@H](C)C(=O)N[C@H](C(=O)N[C@H](C(=O)NCC(=O)N[C@@H](CO)C(N)=O)[C@@H](C)CC)[C@@H](C)O (stereo partly specified) ({Hexanoyl(4ξ-Me)}-[dN][dY][dW][dOrn][Orn]G[dOrn]ATIGS-NH2) | > 32 | > 32 | > 32 | 32 (≈ 22.5 µM) | > 32 | > 32 | – |
| CCC(C)CCC(=O)N[C@H](CC(N)=O)C(=O)N[C@H](Cc1ccc(O)cc1)C(=O)N[C@H](Cc1c[nH]c2ccccc12)C(=O)N[C@H](CCCN)C(=O)N[C@@H](CCCN)C(=O)NCC(=O)N[C@H](CCCN)C(=O)N[C@@H](Cc1c[nH]c2ccccc12)C(=O)N[C@@H](C)C(=O)N[C@H](C(=O)NCC(=O)N[C@@H](CO)C(N)=O)[C@@H](C)CC (stereo partly specified) ({Hexanoyl(4ξ-Me)}-[dN][dY][dW][dOrn][Orn]G[dOrn]WAIGS-NH2) | 8 (≈ 5.31 µM) | 16 (≈ 10.6 µM) | 16 (≈ 10.6 µM) | 4 (≈ 2.65 µM) | > 32 | 16 (≈ 10.6 µM) | – |
| CCC(C)CCC(=O)N[C@H](CC(N)=O)C(=O)N[C@H](Cc1ccc(O)cc1)C(=O)N[C@H](Cc1c[nH]c2ccccc12)C(=O)N[C@H](CCCN)C(=O)N[C@@H](CCCN)C(=O)NCC(=O)N[C@H](CCCN)C(=O)N[C@@H](Cc1c[nH]c2ccccc12)C(=O)N[C@@H](CC(=O)O)C(=O)N[C@H](C(=O)NCC(N)=O)[C@@H](C)CC (stereo partly specified) ({Hexanoyl(4ξ-Me)}-[dN][dY][dW][dOrn][Orn]G[dOrn]WDIG-NH2) | > 32 | – | – | – | – | > 32 | – |
| CCC(C)CCC(=O)N[C@H](CC(N)=O)C(=O)N[C@H](Cc1ccc(O)cc1)C(=O)N[C@H](Cc1c[nH]c2ccccc12)C(=O)N[C@H](CCCN)C(=O)N[C@@H](CCCN)C(=O)NCC(=O)N[C@H](CCCN)C(=O)N[C@@H](Cc1c[nH]c2ccccc12)C(=O)N[C@@H](CO)C(=O)N[C@H](C(=O)NCC(N)=O)[C@@H](C)CC (stereo partly specified) ({Hexanoyl(4ξ-Me)}-[dN][dY][dW][dOrn][Orn]G[dOrn]WSIG-NH2) | 4 (≈ 2.79 µM) | 4 (≈ 2.79 µM) | 8 (≈ 5.57 µM) | 2 (≈ 1.39 µM) | > 32 | 8 (≈ 5.57 µM) | – |
| CCC(C)CCC(=O)N[C@H](CC(N)=O)C(=O)N[C@H](Cc1ccc(O)cc1)C(=O)N[C@H](Cc1c[nH]c2ccccc12)C(=O)N[C@H](CCCN)C(=O)N[C@@H](CCCN)C(=O)NCC(=O)N[C@H](CCCN)C(=O)N[C@@H](Cc1c[nH]c2ccccc12)C(=O)N[C@H](C(=O)N[C@@H](C)C(=O)NCC(=O)N[C@@H](CO)C(N)=O)[C@@H](C)O (stereo partly specified) ({Hexanoyl(4ξ-Me)}-[dN][dY][dW][dOrn][Orn]G[dOrn]WTAGS-NH2) | > 32 | > 32 | > 32 | 16 (≈ 10.7 µM) | > 32 | > 32 | – |
| CCC(C)CCC(=O)N[C@H](CC(N)=O)C(=O)N[C@H](Cc1ccc(O)cc1)C(=O)N[C@H](Cc1c[nH]c2ccccc12)C(=O)N[C@H](CCCN)C(=O)N[C@@H](CCCN)C(=O)NCC(=O)N[C@H](CCCN)C(=O)N[C@@H](Cc1c[nH]c2ccccc12)C(=O)N[C@H](C(=O)N[C@H](C(=O)N[C@@H](C)C(=O)N[C@@H](CO)C(N)=O)[C@@H](C)CC)[C@@H](C)O (stereo partly specified) ({Hexanoyl(4ξ-Me)}-[dN][dY][dW][dOrn][Orn]G[dOrn]WTIAS-NH2) | 32 (≈ 20.6 µM) | > 32 | 32 (≈ 20.6 µM) | 16 (≈ 10.3 µM) | > 32 | 32 (≈ 20.6 µM) | – |
| CC[C@H](C)[C@H](NC(=O)[C@@H](NC(=O)[C@H](Cc1c[nH]c2ccccc12)NC(=O)[C@@H](CCCN)NC(=O)CNC(=O)[C@H](C)NC(=O)[C@@H](CCCN)NC(=O)[C@@H](Cc1c[nH]c2ccccc12)NC(=O)[C@@H](Cc1ccc(O)cc1)NC(=O)[C@@H](CO)NC(=O)CCCCCC(C)C)[C@@H](C)O)C(=O)N[C@@H](CC(N)=O)C(=O)NCC(=O)NCC(N)=O ({Octanoyl(7-Me)}-[dS][dY][dW][dOrn]AG[dOrn]WTINGG-NH2) | – | – | – | – | – | > 32 | – |
| CC[C@H](C)[C@H](NC(=O)[C@H](CN)NC(=O)[C@H](Cc1c[nH]c2ccccc12)NC(=O)[C@@H](CCCN)NC(=O)CNC(=O)[C@H](CCCN)NC(=O)[C@@H](CCCN)NC(=O)[C@@H](Cc1c[nH]c2ccccc12)NC(=O)[C@@H](Cc1ccc(O)cc1)NC(=O)[C@@H](CO)NC(=O)CCCCCC(C)C)C(=O)N[C@@H](CC(N)=O)C(=O)NCC(=O)NCC(N)=O ({Octanoyl(7-Me)}-[dS][dY][dW][dOrn][Orn]G[dOrn]W[Dap]INGG-NH2) | – | – | – | 18 (≈ 11.2 µM) | – | – | < 0.1 |
